Several values for one entry are separate records, joined by “and”; a condition that tells them apart may be missing. Identical values can stand only once.
What was measured:
U2OS = assay: Multiplex assay against U2OS; assay type: toxicity, cell-based; settings: human
Summary of the method: (§1)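 Four dyes were applied at seeding to live cells: Hoechst33342, BioTracker Green Microtubule Cytoskeleton Dye, MitoTracker Red and Annexin V Alexa Fluor 680. Imaging after compound addition used a CQ1 microscope at 37°C and 5% CO2. CellPathfinder machine-learning gating then sorted cells into Hoechst high-intensity objects or normal cells, normal cells into healthy, pyknosed or fragmented nuclei, and pyknosed cells into mitotic or apoptotic, with tubulin, mitochondrial-mass and membrane-permeability phenotypes given as per cents of healthy-nucleus cells.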

Fibroblast = assay: Multiplex assay against human fibroblast; assay type: toxicity, cell-based; summary of the method: as §1
[1] = 24 h, 10 µM, compound concentration 10 uM
[2] = 48 h, 1 µM, compound concentration 1 uM
[3] = 48 h, 10 µM, compound concentration 10 uM
[4] = 12 h, 1 µM, compound concentration 1 uM
[5] = 12 h, 10 µM, compound concentration 10 uM
[6] = 24 h, 1 µM, compound concentration 1 uM

COC(=O)C1=C(C)NC(C)=C(C(=O)OC(C)C)C1c1cccc2nonc12 (stereo unspecified) [ISRADIPINE]
Population Hoechst High Intensity Objects (%) (U2OS; [1]): 0% and 13.61% | Population Membrane Permeable-Phenotype (%) (U2OS; [1]): 0.69% and 3.95% | Population Mitotic Cells (%) (U2OS; [1]): 62.5% and 79.07% | Population Normal (%) (U2OS; [1]): 100% and 86.39% | Population Pyknosed Nuclei (%) (U2OS; [1]): 12.43% and 16.93% | Population Tubulin-Different-Phenotype (%) (U2OS; [1]): 3.22% and 0% | Total Cell Count (U2OS; [1]): 515 and 294 | Population Apoptotic (%) (U2OS; [2]): 41.54% and 54.55% | Population Fragmented Nuclei (%) (U2OS; [2]): 2.53% and 3.11% | Population Healthy Nuclei (%) (U2OS; [2]): 89.63% and 84.05% | Population Hoechst High Intensity Objects (%) (U2OS; [2]): 0% | Population Membrane Permeable-Phenotype (%) (U2OS; [2]): 1.35% and 1.39% | Population Mitochondria Different-Phenotype (%) (U2OS; [2]): 0.27% and 4.17% | Population Mitotic Cells (%) (U2OS; [2]): 58.46% and 45.45% | Population Normal (%) (U2OS; [2]): 100% | Population Pyknosed Nuclei (%) (U2OS; [2]): 7.84% and 12.84% | Population Tubulin-Different-Phenotype (%) (U2OS; [2]): 1.35% and 0% | Population Apoptotic (%) (U2OS; [3]): 50.83% and 53.45% | Population Fragmented Nuclei (%) (U2OS; [3]): 3.44% and 6.67% | Population Healthy Nuclei (%) (U2OS; [3]): 82.35% and 75.76% | Population Hoechst High Intensity Objects (%) (U2OS; [3]): 0% and 9.34% | Population Membrane Permeable-Phenotype (%) (U2OS; [3]): 1.58% and 4.4% | Population Mitochondria Different-Phenotype (%) (U2OS; [3]): 0.14% and 6.4% | Population Mitotic Cells (%) (U2OS; [3]): 49.17% and 46.55% | Population Normal (%) (U2OS; [3]): 100% and 90.66% | Population Pyknosed Nuclei (%) (U2OS; [3]): 14.22% and 17.58% | Population Tubulin-Different-Phenotype (%) (U2OS; [3]): 2.73% and 2.8% | Total Cell Count (U2OS; [3]): 844 and 364 | Population Apoptotic (%) (Fibroblast; [4]): 16.67% and 18.92% | Population Fragmented Nuclei (%) (Fibroblast; [4]): 8.07% and 3.38% | Population Healthy Nuclei (%) (Fibroblast; [4]): 65.84% and 81.01% | Population Hoechst High Intensity Objects (%) (Fibroblast; [4]): 0% | Population Membrane Permeable-Phenotype (%) (Fibroblast; [4]): 3.77% and 3.12% | Population Mitochondria Different-Phenotype (%) (Fibroblast; [4]): 7.55% and 11.98% | Population Mitotic Cells (%) (Fibroblast; [4]): 83.33% and 81.08% | Population Normal (%) (Fibroblast; [4]): 100% | Population Pyknosed Nuclei (%) (Fibroblast; [4]): 26.09% and 15.61% | Population Tubulin-Different-Phenotype (%) (Fibroblast; [4]): 15.09% and 16.15% | Total Cell Count (Fibroblast; [4]): 161 and 237 | Population Fragmented Nuclei (%) (Fibroblast; [5]): 12.61% and 3.08% | Population Healthy Nuclei (%) (Fibroblast; [5]): 63.04% and 75.33% | Population Hoechst High Intensity Objects (%) (Fibroblast; [5]): 0% | Population Membrane Permeable-Phenotype (%) (Fibroblast; [5]): 5.52% and 7.02% | Population Mitochondria Different-Phenotype (%) (Fibroblast; [5]): 17.24% and 19.3% | Population Mitotic Cells (%) (Fibroblast; [5]): 94.64% and 77.55% | Population Normal (%) (Fibroblast; [5]): 100% | Population Pyknosed Nuclei (%) (Fibroblast; [5]): 24.35% and 21.59% | Population Tubulin-Different-Phenotype (%) (Fibroblast; [5]): 40% and 48.54% | Total Cell Count (Fibroblast; [5]): 230 and 227 | Population Apoptotic (%) (Fibroblast; [6]): 18.52% and 21.74% | Population Fragmented Nuclei (%) (Fibroblast; [6]): 12.43% and 8.5% | Population Healthy Nuclei (%) (Fibroblast; [6]): 72.97% and 82.19% | Population Hoechst High Intensity Objects (%) (Fibroblast; [6]): 0% | Population Membrane Permeable-Phenotype (%) (Fibroblast; [6]): 5.93% and 2.46% | Population Mitochondria Different-Phenotype (%) (Fibroblast; [6]): 1.48% and 4.93% | Population Mitotic Cells (%) (Fibroblast; [6]): 81.48% and 78.26% | Population Normal (%) (Fibroblast; [6]): 100% | Population Pyknosed Nuclei (%) (Fibroblast; [6]): 14.59% and 9.31% | Population Tubulin-Different-Phenotype (%) (Fibroblast; [6]): 12.59% and 16.26% | Total Cell Count (Fibroblast; [6]): 185 and 247 | Population Fragmented Nuclei (%) (Fibroblast; [1]): 9.72% and 2.69% | Population Healthy Nuclei (%) (Fibroblast; [1]): 68.83% and 76.23% | Population Hoechst High Intensity Objects (%) (Fibroblast; [1]): 0% | Population Membrane Permeable-Phenotype (%) (Fibroblast; [1]): 4.12% | Population Mitochondria Different-Phenotype (%) (Fibroblast; [1]): 8.82% and 15.88% | Population Mitotic Cells (%) (Fibroblast; [1]): 98.11% and 80.85% | Population Normal (%) (Fibroblast; [1]): 100% | Population Pyknosed Nuclei (%) (Fibroblast; [1]): 21.46% and 21.08% | Population Tubulin-Different-Phenotype (%) (Fibroblast; [1]): 39.41% and 47.06% | Total Cell Count (Fibroblast; [1]): 247 and 223 | Population Apoptotic (%) (Fibroblast; [2]): 30% and 23.53% | Population Fragmented Nuclei (%) (Fibroblast; [2]): 7.14% and 6.07% | Population Healthy Nuclei (%) (Fibroblast; [2]): 81.87% and 87.04% | Population Hoechst High Intensity Objects (%) (Fibroblast; [2]): 0% | Population Membrane Permeable-Phenotype (%) (Fibroblast; [2]): 2.01% and 1.4% | Population Mitotic Cells (%) (Fibroblast; [2]): 70% and 76.47% | Population Normal (%) (Fibroblast; [2]): 100% | Population Pyknosed Nuclei (%) (Fibroblast; [2]): 10.99% and 6.88% | Population Tubulin-Different-Phenotype (%) (Fibroblast; [2]): 10.07% and 17.21% | Total Cell Count (Fibroblast; [2]): 182 and 247 | Population Apoptotic (%) (Fibroblast; [3]): 33.33% and 50% | Population Fragmented Nuclei (%) (Fibroblast; [3]): 9.58% and 5.05% | Population Healthy Nuclei (%) (Fibroblast; [3]): 85.42% and 89.45% | Population Hoechst High Intensity Objects (%) (Fibroblast; [3]): 0% | Population Membrane Permeable-Phenotype (%) (Fibroblast; [3]): 1.46% and 8.72% | Population Mitochondria Different-Phenotype (%) (Fibroblast; [3]): 14.63% and 8.72% | Population Mitotic Cells (%) (Fibroblast; [3]): 66.67% and 50% | Population Normal (%) (Fibroblast; [3]): 100% | Population Pyknosed Nuclei (%) (Fibroblast; [3]): 5% and 5.5% | Population Tubulin-Different-Phenotype (%) (Fibroblast; [3]): 24.39% and 55.38% | Total Cell Count (Fibroblast; [3]): 240 and 218
